# From ChEMBL document CHEMBL1121362, “DNA intercalating compounds as potential antitumor agents. 1. Preparation and properties of 7H-pyridocarbazoles” (1980)
# Experiments:
# Calf thymus DNA [1] = assay: DNA binding affinity constant in calf-thymus DNA at pH 7.4; format: nucleic-acid assay; conditions: Bos taurus
# Outline: (§1)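 Calf thymus DNA (4 µg/mL) at 25 °C, with drug at 10^-5 M, titrated with microliter portions of ethidium bromide (100 µg/mL stock in buffer). Fluorescence excitation was 546 nm and emission 590 nm. Apparent affinity constant (Kap) was derived from Scatchard plots of the competition.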
# L1210 [2] = assay: The compound was tested for optimum dose fraction of MTD against L1210 cells in […] mice; format: functional, Mus musculus
# Outline: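 L1210 leukaemia, 10^5 cells ip into DBA2 mice. Single ip dose of the acetate salt 24 h later, with 20–30 mice per group. Dose is expressed as a fraction of the MTD, where the MTD (highest dose causing no deaths) is taken as unity.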
# L1210 [3] = assay: The compound was tested for maximum tolerated dose (MTD) against L1210 cells in […] mice; format: functional, Mus musculus
# Outline: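 Acute toxicity in mice by the usual procedure. MTD is the highest dose that can be given without any animal death.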
# Mus musculus = organism: Mus musculus; assay: The mean survival time of treated animals (T) was compared to that of control animals(C) calculated as % T/C = (treated survival/control) x 100; format: functional
# Outline: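 DBA2 mice, 20–30 per group, given 10^5 L1210 cells ip. 24 h later one ip injection of drug (acetate salt, water-soluble); controls get solvent alone. Deaths recorded daily and survivors past 45 days counted as cured. T/C = mean survival treated/control ×100, with significance by Student's t test.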
# [4] = Acid dissociation constant (pKa) measured by UV spectroscopy
# Calf thymus DNA [5] = assay: DNA binding affinity constant for calf-thymus DNA at pH 6; format: nucleic-acid assay; conditions: Bos taurus; outline: as §1
# Calf thymus DNA [6] = assay: DNA binding affinity constant for calf-thymus DNA at pH 5; format: nucleic-acid assay; conditions: Bos taurus; outline: as §1
Compound,pKa [4],K app (Calf thymus DNA [5]) [M⁻¹],K app (Calf thymus DNA [6]) [M⁻¹],K app (Calf thymus DNA [1]) [M⁻¹],OD (L1210 [2]),MTD (L1210 [3]) [mg/kg],T/C (Mus musculus) [%]
COc1ccc2c(c1)c1c3c[n+](CCN4CCCCC4)ccc3ccc1n2C.[Cl-],–,–,–,300000,0.5,10,–
COc1ccc2[nH]c3ccc4c[n+](C)ccc4c3c2c1.[I-],–,–,–,200000,0.5,50,–
COc1ccc2c(c1)c1c3c[n+](C)ccc3ccc1n2C.[I-],–,–,–,695000,0.7,25,122
C[n+]1cccc2c3c(ccc21)[nH]c1ccccc13.[I-],–,–,–,60000,0.5,50,–
COc1ccc2c(c1)c1c3cc[n+](C)cc3ccc1n2C.[I-],–,–,–,310000,0.5,150,115
C[n+]1ccc2c(ccc3[nH]c4ccc(O)cc4c32)c1.[I-],–,–,–,67000,0.5,50,–
C[n+]1ccc2ccc3[nH]c4ccc(O)cc4c3c2c1.[I-],–,–,–,180000,1,25,–
COc1ccc2[nH]c3ccc4cc[n+](C)cc4c3c2c1.[I-],–,–,–,290000,0.5,50,–
COc1ccc2[nH]c3ccc4cc[n+](CCO)cc4c3c2c1.[I-],–,–,–,110000,0.5,100,116
COc1ccc2[nH]c3ccc4cc[n+](CCN5CCCCC5)cc4c3c2c1.[Cl-],–,–,–,120000,1,10,–

# Second part, led by results:
pKa [4],K app (Calf thymus DNA [5]) [M⁻¹],K app (Calf thymus DNA [6]) [M⁻¹],Compound,K app (Calf thymus DNA [1]) [M⁻¹],OD (L1210 [2]),MTD (L1210 [3]) [mg/kg],T/C (Mus musculus) [%]
5.35,30000,115000,Oc1ccc2[nH]c3ccc4cccnc4c3c2c1,16000,–,–,–
5.9,250000,530000,COc1ccc2c(c1)c1c3cnccc3ccc1n2C,146000,–,–,–
5.25,32000,100000,COc1ccc2[nH]c3ccc4cccnc4c3c2c1,18000,–,–,–
5.75,44000,170000,COc1ccc2[nH]c3ccc4ccncc4c3c2c1,35000,–,–,–
6.75,82000,240000,Oc1ccc2[nH]c3ccc4cnccc4c3c2c1,19000,–,–,–
6.4,115000,300000,Oc1ccc2[nH]c3ccc4ccncc4c3c2c1,42000,–,–,–
6.6,467000,1.1e+06,COc1ccc2c(c1)c1c3ccncc3ccc1n2C,123000,–,–,–
5.35,37000,157000,COc1ccc2c(c1)c1c3ncccc3ccc1n2C,23000,–,–,–
6.4,110000,150000,COc1ccc2[nH]c3ccc4cnccc4c3c2c1,77000,–,–,–
5.6,40000,120000,COc1ccc2[nH]c3ccc4ncccc4c3c2c1,16000,–,–,–
